# Columns and labels:
# [1] = Pharmacokinetics of saponins in rat plasma after oral gavage of raw; assay type: in vivo, Sprague–Dawley rats; details: for AUC0–t: SD rats, oral administration of SPN extract 1.0 g/kg; for AUC(0-t) / AUC(0-inf) / Cmax / Tmax / half-life: male, Sprague-Dawley, rat, plasma, po, 1 g/kg, oral gavage of raw P. notoginseng aqueous extract 1 g/kg, n = 6, mean ± SD; for AUC(0-t): AUC0–t; for AUC(0-t) / AUC(0-inf) / Cmax / Tmax: male SD rats; for AUC(0-inf): AUC0–∞; for half-life: t1/2, male SD rats; for time in which the maximum plasma concentration was achieved: after oral administration of RPN or SPN aqueous extract
# Summary of the method: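 Male SD rats (200–250 g, n = 6/group) were acclimatised for 7 d and fasted overnight with water. They received a single oral gavage of aqueous extract at 1 g/kg (5 mL/kg). Heparinized orbital blood was taken pre-dose and at 5 min to 48 h, then centrifuged and stored at −40 °C. Plasma was methanol-precipitated with theophylline internal standard and analysed by MRM. Cmax and Tmax were read directly; AUC and t1/2 were non-compartmental; results are mean ± SD.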
# [2] = ref Ma et al. [2021]; cited from earlier work
SMILES,AUC0–t [1],AUC(0-t) [1],AUC(0-inf) [1],Cmax [1],Tmax [1],half-life [1],time in which the maximum plasma concentration was achieved ([1]; rats),"AUC0–t and Cmax, steamed versus raw group ([1]; oral dose of raw and steamed P. notoginseng aqueous extracts, rats)","detection in rat plasma ([1]; after oral administration of P. notoginseng extracts, rats, listed as GRg5)",bioavailability [2]
"CC(C)=CCC[C@](C)(O[C@@H]1O[C@H](CO[C@@H]2O[C@H](CO)[C@@H](O)[C@H](O)[C@H]2O)[C@@H](O)[C@H](O)[C@H]1O)[C@H]1CC[C@]2(C)[C@@H]1[C@H](O)C[C@@H]1[C@@]3(C)CC[C@H](O[C@@H]4O[C@H](CO)[C@@H](O)[C@H](O)[C@H]4O[C@@H]4O[C@H](CO)[C@@H](O)[C@H](O)[C@H]4O)C(C)(C)[C@@H]3CC[C@]12C [Rb1, ginsenoside Rb1]",5094.06 ± 1453.14 ng/h/mL,15100 ± 2380 ng·h/mL,15200 ± 2440 ng·h/mL,997 ± 144 ng/mL,8.67 ± 1.63 h,9.58 ± 1.11 h,,,,
"CC(C)=CCC[C@](C)(O[C@@H]1O[C@H](CO)[C@@H](O)[C@H](O)[C@H]1O)[C@H]1CC[C@]2(C)[C@@H]1[C@H](O)C[C@@H]1[C@@]3(C)CC[C@H](O[C@@H]4O[C@H](CO)[C@@H](O)[C@H](O)[C@H]4O[C@@H]4O[C@H](CO)[C@@H](O)[C@H](O)[C@H]4O)C(C)(C)[C@@H]3CC[C@]12C [Rd, ginsenoside Rd]",1396.89 ± 595.14 ng/h/mL,3630 ± 569 ng·h/mL,4170 ± 733 ng·h/mL,164 ± 28.8 ng/mL,8.67 ± 2.73 h,13.9 ± 1.71 h,,,,
"CC(C)=CCC[C@](C)(O[C@@H]1O[C@H](CO)[C@@H](O)[C@H](O)[C@H]1O)[C@H]1CC[C@]2(C)[C@@H]1[C@H](O)C[C@@H]1[C@@]3(C)CC[C@H](O)C(C)(C)[C@@H]3[C@@H](O[C@@H]3O[C@H](CO)[C@@H](O)[C@H](O)[C@H]3O[C@@H]3O[C@@H](C)[C@H](O)[C@@H](O)[C@H]3O)C[C@]12C [Re, ginsenoside Re]",,87.7 ± 20.7 ng·h/mL,91.7 ± 19.7 ng·h/mL,28.1 ± 13.1 ng/mL,1.24 ± 0.49 h,3.16 ± 1.73 h,≤ 1.63 h,no significantly difference,,
"CC(C)=CCC[C@](C)(O[C@@H]1O[C@H](CO)[C@@H](O)[C@H](O)[C@H]1O)[C@H]1CC[C@]2(C)[C@@H]1[C@H](O)C[C@@H]1[C@@]3(C)CC[C@H](O)C(C)(C)[C@@H]3[C@@H](O[C@@H]3O[C@H](CO)[C@@H](O)[C@H](O)[C@H]3O)C[C@]12C [Rg1, ginsenoside Rg1]",176.63 ± 42.49 ng/h/mL,808 ± 382 ng·h/mL,861 ± 355 ng·h/mL,66.7 ± 32.8 ng/mL,9.33 ± 2.07 h,7.92 ± 6.73 h,≤ 9.33 h,,,
"CC(C)=CC/C=C(\C)[C@H]1CC[C@]2(C)[C@@H]1[C@H](O)C[C@@H]1[C@@]3(C)CC[C@H](O[C@@H]4O[C@H](CO)[C@@H](O)[C@H](O)[C@H]4O[C@@H]4O[C@H](CO)[C@@H](O)[C@H](O)[C@H]4O)C(C)(C)[C@@H]3CC[C@]12C [Rg5, ginsenoside Rg5]",,,,,,,,,could not be detected,0.67%
